Tests used:
[1] = target: Lysine--tRNA ligase (Plasmodium falciparum (isolate 3D7), UniProt Q8IDJ8); experiment: Inhibition of Plasmodium falciparum KRS expressed in Escherichia coli BL21 using tRNA(Lys) as substrate after 45 mins in presence of L-lysine by AMP-GLO assay
[2] = test system: Plasmodium falciparum; experiment: Antiparasitic activity against Plasmodium falciparum 3D7 infected in human erythrocytes after 48 hrs by SYBR green-1 staining based assay; assay type: functional, organism-based; details: 3D7, 48 h
[3] = target: T1, Lysine--tRNA ligase (Homo sapiens, UniProt Q15046); experiment: Binding affinity to human KRS expressed in Escherichia coli BL21 by thermal shift assay
Outline: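 Protein thermal shift assay with Hs-KRS at 4 μM in the presence of L-lysine; binding read out as the shift in melting temperature (ΔTm, °C) produced by each ligand.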
Target sequence in this assay (Q15046 2-597 limits assumed): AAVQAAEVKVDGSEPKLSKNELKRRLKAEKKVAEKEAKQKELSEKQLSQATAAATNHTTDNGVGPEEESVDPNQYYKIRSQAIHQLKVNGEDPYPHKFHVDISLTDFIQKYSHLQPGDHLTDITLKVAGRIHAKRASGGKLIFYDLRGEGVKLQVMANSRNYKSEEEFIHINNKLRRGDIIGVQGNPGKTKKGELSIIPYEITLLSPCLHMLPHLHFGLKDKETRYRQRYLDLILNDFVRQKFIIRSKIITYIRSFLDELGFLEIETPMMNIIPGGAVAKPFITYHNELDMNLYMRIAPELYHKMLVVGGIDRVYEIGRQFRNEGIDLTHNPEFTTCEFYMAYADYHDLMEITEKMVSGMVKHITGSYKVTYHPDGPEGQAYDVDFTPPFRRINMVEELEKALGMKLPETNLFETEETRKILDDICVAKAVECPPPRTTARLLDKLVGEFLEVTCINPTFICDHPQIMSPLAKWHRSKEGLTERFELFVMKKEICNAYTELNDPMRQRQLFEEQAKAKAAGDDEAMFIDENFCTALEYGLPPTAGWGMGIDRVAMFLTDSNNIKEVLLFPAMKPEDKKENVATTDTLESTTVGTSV

[4] = target: T1, Lysine--tRNA ligase; experiment: Inhibition of human KRS expressed in Escherichia coli BL21 using tRNA(Lys) as substrate after 1 hr in presence of L-lysine by AMP-GLO assay
Target sequence in this assay (Q15046 whole entry): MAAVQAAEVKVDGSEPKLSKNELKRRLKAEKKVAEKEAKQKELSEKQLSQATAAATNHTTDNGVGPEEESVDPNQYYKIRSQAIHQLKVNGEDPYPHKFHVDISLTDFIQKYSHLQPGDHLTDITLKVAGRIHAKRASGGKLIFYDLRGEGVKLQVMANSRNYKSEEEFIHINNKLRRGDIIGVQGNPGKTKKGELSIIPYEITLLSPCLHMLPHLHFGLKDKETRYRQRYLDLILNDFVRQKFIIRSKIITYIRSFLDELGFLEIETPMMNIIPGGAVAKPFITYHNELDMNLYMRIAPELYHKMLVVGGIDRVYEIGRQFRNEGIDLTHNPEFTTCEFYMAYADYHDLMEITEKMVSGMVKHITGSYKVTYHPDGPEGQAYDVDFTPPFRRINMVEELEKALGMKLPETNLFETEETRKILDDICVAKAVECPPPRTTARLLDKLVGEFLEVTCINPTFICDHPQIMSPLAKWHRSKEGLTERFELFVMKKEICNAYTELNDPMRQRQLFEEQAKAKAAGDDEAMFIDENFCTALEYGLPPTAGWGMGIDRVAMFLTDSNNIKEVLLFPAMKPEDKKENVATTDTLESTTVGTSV

[5] = target: Lysine--tRNA ligase (Plasmodium falciparum (isolate 3D7)) (UniProt Q8IDJ8); experiment: Binding affinity to Plasmodium falciparum KRS expressed in Escherichia coli BL21 by thermal shift assay
Outline: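 Protein thermal shift assay with PfKRS at 2 μM in the presence of L-lysine. Binding is reported as the shift in melting temperature (ΔTm, °C) of the enzyme when the compound is added.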

[6] = Selectivity ratio of IC50 for human KRS to IC50 for Plasmodium falciparum KRS

Sequence of Lysine--tRNA ligase (Plasmodium falciparum (isolate 3D7), UniProt Q8IDJ8) (Q8IDJ8 whole entry): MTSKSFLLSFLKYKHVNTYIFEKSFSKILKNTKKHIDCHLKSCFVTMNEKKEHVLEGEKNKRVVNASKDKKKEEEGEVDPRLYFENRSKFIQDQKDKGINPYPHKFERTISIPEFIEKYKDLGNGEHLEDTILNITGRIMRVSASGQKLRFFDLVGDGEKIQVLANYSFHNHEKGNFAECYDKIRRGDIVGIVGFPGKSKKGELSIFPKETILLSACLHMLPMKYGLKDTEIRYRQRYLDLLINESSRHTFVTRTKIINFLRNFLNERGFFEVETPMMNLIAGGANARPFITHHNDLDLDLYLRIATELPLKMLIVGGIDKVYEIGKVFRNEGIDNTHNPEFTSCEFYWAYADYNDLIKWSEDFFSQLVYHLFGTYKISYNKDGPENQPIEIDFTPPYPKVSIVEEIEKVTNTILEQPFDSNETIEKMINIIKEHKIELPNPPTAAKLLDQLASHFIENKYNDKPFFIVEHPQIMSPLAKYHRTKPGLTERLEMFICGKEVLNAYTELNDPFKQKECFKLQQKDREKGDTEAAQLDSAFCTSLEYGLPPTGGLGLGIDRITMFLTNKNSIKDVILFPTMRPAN
Sequence of Lysine--tRNA ligase (Plasmodium falciparum (isolate 3D7)) (Q8IDJ8 1-583): as the sequence (Q8IDJ8 whole entry) above

Row | SMILES | IC50 [1] [µM] | EC50 [2] [µM] | ΔTm [3] [°C] | IC50 [4] [µM] | ΔTm [5] [°C] | Ratio IC50 [6]
1 | C[C@H]1CCC[C@H](C[C@@H]2Cc3cc(O)cc(O)c3C(=O)O2)O1 | 4.64 | 1.6 | 0.5 | > 100 | 14.3 | 
2 | C[C@H]1CCC[C@@H](C[C@H]2Cc3cc(O)cc(O)c3C(=O)O2)O1 | 5.8 | 1.1 | 0.1 | > 100 | 15.6 | 
3 | C[C@@H]1CCC[C@H](C[C@H]2Cc3cc(O)cc(O)c3C(=O)O2)O1 | 0.29 | 0.27 | 1 | > 100 | 16.2 | 
4 | C[C@H]1CCC[C@@H](C[C@@H]2Cc3cc(O)cc(O)c3C(=O)O2)O1 | 29 | > 2 | 1.1 | > 100 | 11.4 | 
5 | C[C@@H]1CCC[C@@H](C[C@@H]2Cc3cc(O)cc(O)c3C(=O)O2)O1 | 50 | > 2 | -0.9 | > 100 | 7.9 | 
6 | C[C@H]1CCC[C@H](C[C@H]2Cc3cc(O)cc(O)c3C(=O)O2)O1 [CLADOSPORIN] | 0.12 | 0.04 | 1.3 | 105 | 17.3 | 840
7 | C[C@@H]1CCC[C@@H](C[C@H]2Cc3cc(O)cc(O)c3C(=O)O2)O1 | 7.25 | 1.15 | 1.1 | > 100 | 13.5 | 
8 | C[C@@H]1CCC[C@H](C[C@@H]2Cc3cc(O)cc(O)c3C(=O)O2)O1 | 21.3 | > 2 | 0.3 | > 100 | 11.8 | 
